Experimental data taken from ChEMBL document CHEMBL4354879, “Bioisosteric Discovery of NPA101.3, a Second-Generation RET/VEGFR2 Inhibitor Optimized for Single-Agent Polypharmacology” (J Med Chem, 2020).
Activity calls are given as the source filed them. The rule behind the calls is not given here.

Assays:
Mus musculus [1] = assay: In vivo inhibition of RET isoform 9 C634Y mutant transfected in mouse NIH/3T3 cells implanted BALB/c nu/nu mouse assessed as reduction in RET phosphorylation at Y905 residue at 3 mg/kg, po administered once daily via gavage for 2 days measured 3 hrs post-last dose by Western blot analysis
Mus musculus [2] = assay: In vivo inhibition of RET isoform 9 C634Y mutant transfected in mouse NIH/3T3 cells implanted BALB/c nu/nu mouse assessed as reduction in SHC phosphorylation in tumor at 1 mg/kg, po administered once daily via gavage for 3 days measured 3 hrs post-last dose by Western blot analysis
[3] = test system: Proto-oncogene tyrosine-protein kinase receptor Ret (Homo sapiens), P07949 [C634W]; assay: Inhibition of Ret isoform 9 C634W mutant in human TT cells assessed as reduction in phosphorylation at Y1062 residue at 0.3 to 30 nM measured after 2 hrs by Western blot analysis; format: cell-based
[4] = test system: Proto-oncogene tyrosine-protein kinase receptor Ret (Homo sapiens), P07949 [A883F]; assay: Inhibition of RET isoform 9 A883F mutant (unknown origin) expressed in rat Rat1 assessed as reduction in RET phosphorylation at Y905 residue at 1 to 100 nM measured after 2 hrs by Western blot analysis; format: cell-based
Procedure, shortened: (§1)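 Serum-starved RAT1 (RET point mutants) or NIH3T3 (RET rearrangements) cells expressing short RET-9 isoform, treated 2 h; 50 μg total lysate immunoblotted with anti-phospho-Y1062 and anti-phospho-Y905 RET antibodies, normalized to total RET; ECL detection. Compound from 50 mM DMSO stock diluted in growth medium.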

[5] = test system: Proto-oncogene tyrosine-protein kinase receptor Ret (Homo sapiens), P07949 [C634R]; assay: Inhibition of RET isoform 9 C634R mutant (unknown origin) expressed in rat Rat1 assessed as reduction in RET phosphorylation at Y905 residue at 3 nM measured after 2 hrs by Western blot analysis; format: cell-based
Procedure, shortened: (§2)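 RAT1 fibroblasts expressing RET-9 C634R, serum-starved, treated 2 h with 0.1–10.0 nM; 50 μg lysate blotted for RET pY905 and pY1062, normalized to total RET; ECL detection.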

Mus musculus [6] = assay: In vivo inhibition of VEGFR2 in BALB/c nu/nu mouse implanted with mouse NIH/3T3 cells harboring RET isoform 9 C634R mutant assessed as reduction in VEGFR2 phosphorylation at 3 mg/kg, po administered once daily via gavage for 3 days measured 3 hrs post-last dose by Western blot analysis; format: functional, organism-based
[7] = Toxicity in BALB/c nu/nu mouse assessed as change in alkaline phosphatase level at 10 mg/kg, po administered daily for 7 days; format: organism-based; conditions: in vivo, 168 h
Procedure, shortened: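 Mice dosed orally with 10 mg/kg/day for 7 days; standard blood markers of organ damage measured.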

[8] = target: Centrosomal protein 43/RET (Homo sapiens) (UniProt P07949+O95684); assay: Inhibition of FGFR1OP/RET isoform 9 (unknown origin) expressed in mouse NIH/3T3 cells assessed as reduction in RET phosphorylation at Y905 residue at 1 to 100 nM measured after 2 hrs by Western blot analysis; format: cell-based
Procedure, shortened: as §1

Mus musculus [9] = assay: In vivo inhibition of RET isoform 9 C634Y mutant transfected in mouse NIH/3T3 cells implanted BALB/c nu/nu mouse assessed as reduction in SHC phosphorylation at 3 mg/kg, po administered once daily via gavage for 2 days measured 3 hrs post-last dose by Western blot analysis
Mus musculus [10] = assay: In vivo inhibition of RET isoform 9 C634R mutant transfected in mouse NIH/3T3 cells implanted BALB/c nu/nu mouse assessed as reduction in RET phosphorylation at Y905 residue in tumor at 1 mg/kg, po administered once daily via gavage for 3 days measured 3 hrs post-last dose by Western blot analysis; format: functional, organism-based
[11] = test system: Proto-oncogene tyrosine-protein kinase receptor Ret (Homo sapiens), P07949 [C634R]; assay: Inhibition of RET isoform 9 C634R mutant (unknown origin) expressed in rat Rat1 assessed as reduction in RET phosphorylation at Y1062 residue at 3 nM measured after 2 hrs by Western blot analysis; format: cell-based
Procedure, shortened: as §2

[12] = target: NT-3 growth factor receptor (Homo sapiens) (UniProt Q16288); assay: Binding affinity to wild-type human partial length TRKC (Q531 to G825 residues) expressed in mammalian expression system at 100 nM by Kinomescan method relative to control
A549 = assay: Effect on MAPK phosphorylation in RET deficient human A549 cells at 1 to 100 nM measured after 2 hrs by western blot analysis; format: cell-based
BaF3 = assay: Inhibition of NCOA4/RET […] (unknown origin) expressed in mouse BAF3 cells assessed as reduction in RET phosphorylation at Y905 residue at 0.3 to 30 nM measured after 2 hrs by Western blot analysis; format: cell-based; conditions: Homo sapiens
Procedure, shortened: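 Ba/F3 cells stably expressing long-isoform RET-51 mutants (electroporation), cultured in RPMI/10% FCS without IL-3; RET phosphorylation read by Western blot with anti-phospho-Y905 and anti-phospho-Y1062 antibodies, ECL detection.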

[13] = target: Tyrosine-protein kinase FRK (Homo sapiens) (UniProt P42685); assay: Binding affinity to wild-type human partial length FRK (A215 to F503 residues) expressed in bacterial expression system at 100 nM by Kinomescan method relative to control
[14] = target: High affinity nerve growth factor receptor (Homo sapiens, UniProt P04629); assay: Binding affinity to wild-type human partial length TRKA (G475 to G790 residues) expressed in mammalian expression system at 100 nM by Kinomescan method relative to control
[15] = Toxicity in BALB/c nu/nu mouse assessed as change in glucose level at 10 mg/kg, po administered daily for 7 days; format: organism-based; conditions: in vivo, 168 h
[16] = target: T1, SHC-transforming protein 1 (Homo sapiens) (UniProt P29353); assay: Effect on SHC phosphorylation in RET deficient human PC9 cells at 1 to 100 nM measured after 2 hrs by western blot analysis
T1 sequence (whole entry): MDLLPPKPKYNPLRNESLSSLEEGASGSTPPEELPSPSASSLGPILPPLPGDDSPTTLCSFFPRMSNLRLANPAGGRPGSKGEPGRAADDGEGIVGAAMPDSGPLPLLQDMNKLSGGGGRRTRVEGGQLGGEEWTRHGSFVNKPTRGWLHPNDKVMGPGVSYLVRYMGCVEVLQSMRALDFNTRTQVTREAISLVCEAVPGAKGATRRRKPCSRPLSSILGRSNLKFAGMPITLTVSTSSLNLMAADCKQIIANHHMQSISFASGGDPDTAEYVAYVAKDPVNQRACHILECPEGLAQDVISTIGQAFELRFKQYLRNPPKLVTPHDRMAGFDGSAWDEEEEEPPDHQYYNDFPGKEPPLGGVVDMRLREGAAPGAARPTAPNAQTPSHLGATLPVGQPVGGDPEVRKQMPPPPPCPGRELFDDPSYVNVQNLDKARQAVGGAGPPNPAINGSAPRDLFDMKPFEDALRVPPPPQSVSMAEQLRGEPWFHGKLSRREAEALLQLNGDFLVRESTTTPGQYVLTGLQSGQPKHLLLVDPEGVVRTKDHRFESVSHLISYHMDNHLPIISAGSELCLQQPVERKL

Chain of Proto-oncogene tyrosine-protein kinase receptor Ret (Homo sapiens), P07949 [C634R] (P07949 whole entry C634R, canonical isoform): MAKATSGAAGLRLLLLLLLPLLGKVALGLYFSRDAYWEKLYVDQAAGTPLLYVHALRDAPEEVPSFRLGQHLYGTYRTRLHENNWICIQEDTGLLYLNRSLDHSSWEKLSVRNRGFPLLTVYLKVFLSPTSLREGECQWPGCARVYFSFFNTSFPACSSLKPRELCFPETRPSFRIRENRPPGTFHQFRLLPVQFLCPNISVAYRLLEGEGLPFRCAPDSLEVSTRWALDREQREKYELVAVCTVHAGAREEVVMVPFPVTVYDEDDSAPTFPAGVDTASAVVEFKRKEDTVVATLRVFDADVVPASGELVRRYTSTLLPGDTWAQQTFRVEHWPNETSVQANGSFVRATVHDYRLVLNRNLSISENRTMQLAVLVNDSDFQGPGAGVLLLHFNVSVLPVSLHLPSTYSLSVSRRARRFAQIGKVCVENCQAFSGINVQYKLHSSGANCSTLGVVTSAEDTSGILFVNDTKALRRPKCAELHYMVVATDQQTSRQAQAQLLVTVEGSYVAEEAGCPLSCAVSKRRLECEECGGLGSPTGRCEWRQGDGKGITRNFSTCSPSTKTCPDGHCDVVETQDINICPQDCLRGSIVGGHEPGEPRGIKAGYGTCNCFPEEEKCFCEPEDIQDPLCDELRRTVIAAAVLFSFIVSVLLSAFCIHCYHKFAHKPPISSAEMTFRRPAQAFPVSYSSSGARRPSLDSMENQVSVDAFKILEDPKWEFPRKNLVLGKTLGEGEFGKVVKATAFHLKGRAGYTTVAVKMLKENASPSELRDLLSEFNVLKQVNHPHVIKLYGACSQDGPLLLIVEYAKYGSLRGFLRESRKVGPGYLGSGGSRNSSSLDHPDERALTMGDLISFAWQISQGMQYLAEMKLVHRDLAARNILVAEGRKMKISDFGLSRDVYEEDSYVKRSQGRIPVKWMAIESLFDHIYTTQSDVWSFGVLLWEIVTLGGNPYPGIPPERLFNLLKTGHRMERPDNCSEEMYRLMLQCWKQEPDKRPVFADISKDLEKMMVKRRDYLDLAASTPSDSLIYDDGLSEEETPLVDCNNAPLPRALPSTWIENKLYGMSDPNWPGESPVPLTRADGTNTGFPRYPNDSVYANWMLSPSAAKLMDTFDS
Chain of Centrosomal protein 43/RET (Homo sapiens) (O95684 whole entry, looked up, canonical isoform): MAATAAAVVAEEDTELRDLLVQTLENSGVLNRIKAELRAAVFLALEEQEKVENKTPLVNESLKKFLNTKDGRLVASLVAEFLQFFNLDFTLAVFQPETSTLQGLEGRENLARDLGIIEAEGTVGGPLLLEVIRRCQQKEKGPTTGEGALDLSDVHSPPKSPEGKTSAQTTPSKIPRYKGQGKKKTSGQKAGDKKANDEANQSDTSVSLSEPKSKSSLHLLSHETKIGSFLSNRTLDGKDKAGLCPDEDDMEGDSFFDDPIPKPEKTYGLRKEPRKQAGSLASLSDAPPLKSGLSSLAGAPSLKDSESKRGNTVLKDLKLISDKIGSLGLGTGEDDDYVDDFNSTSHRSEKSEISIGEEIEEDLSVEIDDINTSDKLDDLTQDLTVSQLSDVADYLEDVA
Chain of Centrosomal protein 43/RET (Homo sapiens) (P07949 whole entry, looked up, canonical isoform): as the sequence (P07949 whole entry C634R, canonical isoform) above, with R634C counted along it
Chain of Tyrosine-protein kinase FRK (Homo sapiens) (P42685 whole entry, the tested form may be a part): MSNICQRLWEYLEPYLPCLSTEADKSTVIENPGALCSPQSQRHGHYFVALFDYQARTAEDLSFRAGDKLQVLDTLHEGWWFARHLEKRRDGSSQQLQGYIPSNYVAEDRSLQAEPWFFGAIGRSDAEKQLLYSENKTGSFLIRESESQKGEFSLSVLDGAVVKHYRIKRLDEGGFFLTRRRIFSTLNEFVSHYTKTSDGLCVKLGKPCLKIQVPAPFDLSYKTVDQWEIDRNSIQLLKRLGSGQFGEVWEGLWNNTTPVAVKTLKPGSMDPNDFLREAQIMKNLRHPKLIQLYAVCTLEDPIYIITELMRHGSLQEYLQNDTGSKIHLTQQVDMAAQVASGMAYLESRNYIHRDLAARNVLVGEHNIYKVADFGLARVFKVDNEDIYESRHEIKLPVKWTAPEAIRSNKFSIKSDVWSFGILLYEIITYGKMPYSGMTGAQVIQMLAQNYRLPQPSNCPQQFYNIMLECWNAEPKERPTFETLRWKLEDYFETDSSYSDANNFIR
Chain of NT-3 growth factor receptor (Homo sapiens) (Q16288 32-839 limits assumed): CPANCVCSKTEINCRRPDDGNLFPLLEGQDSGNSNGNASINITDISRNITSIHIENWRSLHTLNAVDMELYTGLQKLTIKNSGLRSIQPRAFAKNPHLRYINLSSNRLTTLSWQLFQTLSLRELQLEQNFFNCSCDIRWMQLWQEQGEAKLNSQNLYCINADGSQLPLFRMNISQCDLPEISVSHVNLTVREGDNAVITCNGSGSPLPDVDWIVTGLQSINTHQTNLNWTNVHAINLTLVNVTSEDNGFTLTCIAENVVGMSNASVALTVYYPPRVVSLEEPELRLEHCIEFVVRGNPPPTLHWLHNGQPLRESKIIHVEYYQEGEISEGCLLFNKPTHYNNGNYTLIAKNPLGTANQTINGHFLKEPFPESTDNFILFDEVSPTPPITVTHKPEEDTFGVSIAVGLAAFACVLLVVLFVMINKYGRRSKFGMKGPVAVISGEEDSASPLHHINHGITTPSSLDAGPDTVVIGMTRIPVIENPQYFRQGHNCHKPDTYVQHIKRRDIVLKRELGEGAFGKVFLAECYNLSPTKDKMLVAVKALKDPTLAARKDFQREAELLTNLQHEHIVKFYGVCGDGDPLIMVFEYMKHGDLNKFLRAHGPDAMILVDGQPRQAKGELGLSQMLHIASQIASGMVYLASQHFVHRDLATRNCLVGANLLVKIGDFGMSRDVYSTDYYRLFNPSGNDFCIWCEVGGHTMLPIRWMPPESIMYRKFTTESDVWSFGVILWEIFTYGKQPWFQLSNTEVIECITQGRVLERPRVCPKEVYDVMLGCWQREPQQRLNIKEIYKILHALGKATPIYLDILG
Chain of High affinity nerve growth factor receptor (P04629 33-796 limits assumed): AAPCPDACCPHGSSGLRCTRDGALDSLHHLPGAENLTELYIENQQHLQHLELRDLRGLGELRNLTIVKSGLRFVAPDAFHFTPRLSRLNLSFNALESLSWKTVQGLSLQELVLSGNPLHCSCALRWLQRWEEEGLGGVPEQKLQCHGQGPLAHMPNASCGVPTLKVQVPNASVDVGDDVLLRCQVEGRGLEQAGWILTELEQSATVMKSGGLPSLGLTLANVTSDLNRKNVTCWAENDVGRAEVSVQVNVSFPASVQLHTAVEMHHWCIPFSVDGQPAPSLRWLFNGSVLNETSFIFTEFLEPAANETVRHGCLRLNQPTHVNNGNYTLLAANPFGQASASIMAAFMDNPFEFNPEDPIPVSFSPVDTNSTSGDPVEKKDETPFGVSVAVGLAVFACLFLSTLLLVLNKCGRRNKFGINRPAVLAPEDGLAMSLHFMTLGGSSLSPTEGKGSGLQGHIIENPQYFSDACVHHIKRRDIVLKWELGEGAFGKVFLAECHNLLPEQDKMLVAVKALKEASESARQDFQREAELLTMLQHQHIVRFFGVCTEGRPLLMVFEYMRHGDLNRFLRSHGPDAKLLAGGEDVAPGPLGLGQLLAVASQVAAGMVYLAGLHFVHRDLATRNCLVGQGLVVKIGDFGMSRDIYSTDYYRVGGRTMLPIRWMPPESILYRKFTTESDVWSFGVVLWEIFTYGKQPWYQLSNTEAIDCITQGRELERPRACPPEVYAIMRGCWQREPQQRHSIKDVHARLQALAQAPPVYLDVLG
Chain of Proto-oncogene tyrosine-protein kinase receptor Ret (Homo sapiens), P07949 [A883F] (P07949 whole entry A883F, canonical isoform): as the sequence (P07949 whole entry C634R, canonical isoform) above, with R634C, A883F counted along it
Chain of Proto-oncogene tyrosine-protein kinase receptor Ret (Homo sapiens), P07949 [C634W] (P07949 whole entry C634W, canonical isoform): as the sequence (P07949 whole entry C634R, canonical isoform) above, with R634W counted along it

CC(C)(C)c1cc(NC(=O)Cc2ccc(-n3cnc4cc(-c5ccc(S(C)(=O)=O)cc5)ccc43)cc2)no1
inhibition (Mus musculus [1]): Active
inhibition (Mus musculus [2]): Active
inhibition [3]: Active
inhibition [4]: Active
inhibition [5]: 100%
inhibition (Mus musculus [6]): Active
Activity [7]: Non-Toxic
inhibition [8]: Active
inhibition (Mus musculus [9]): Active
inhibition (Mus musculus [10]): Active
inhibition [11]: 100%
Activity [12]: > 90%
Activity (A549): inactive
inhibition (BaF3): Active
Activity [13]: > 90%
Activity [14]: > 90%
Activity [15]: Non-Toxic
Activity [16]: inactive
